Results taken from ChEMBL document CHEMBL1151448, “Comparative antianaerobic activities of doripenem determined by MIC and time-kill analysis” (2008).
Converted amounts (≈) assume the structure as drawn.

Tests used:
Format in all cases: functional
[1] = test system: Bacteroides fragilis; experiment: Antimicrobial activity against beta lactamase-positive Bacteroides fragilis isolated from intra-abdominal infection and pelvic inflammatory disease patients after 48 hrs by agar dilution method
Outline: (§1)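 CLSI agar dilution on brucella blood agar supplemented with laked sheep blood, hemin and vitamin K. Inocula of about 1 × 10^5 CFU/spot were applied by Steers replicator, and plates were incubated 48 h at 35°C in an anaerobic glove box. MIC was the concentration giving marked growth reduction versus the anaerobic control plate. QC strains were included each run, and β-lactamase was detected by Cefinase disk.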

[2] = test system: Bacteroides thetaiotaomicron; experiment: Antimicrobial activity against beta lactamase-positive Bacteroides thetaiotaomicron isolated from intra-abdominal infection and pelvic inflammatory disease patients after 48 hrs by agar dilution method; outline: as §1
[3] = test system: Bacteroides fragilis; experiment: Antimicrobial activity against beta lactamase-positive Bacteroides fragilis isolated from intra-abdominal infection and pelvic inflammatory disease patients after 48 hrs by time kill analysis
Outline: (§2)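 The MIC was read by inspecting macrodilution time-kill tubes. Vials held prereduced brucella broth with 5% laked horse blood cells, hemin 5 μg/ml and vitamin K1 1 μg/ml. Final inoculum was 10^6–10^7 CFU/ml, prepared inside the anaerobe chamber. Vials were incubated 48 h at 35°C in a shaking water bath.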

[4] = test system: Bacteroides thetaiotaomicron; experiment: Antimicrobial activity against beta lactamase-positive Bacteroides thetaiotaomicron isolated from intra-abdominal infection and pelvic inflammatory disease patients after 48 hrs by time kill analysis; outline: as §2
[5] = test system: Prevotella intermedia; experiment: Antimicrobial activity against beta lactamase-positive Prevotella intermedia isolated from intra-abdominal infection and pelvic inflammatory disease patients after 48 hrs by time kill analysis; outline: as §2
[6] = test system: Finegoldia magna; experiment: Antimicrobial activity against beta lactamase-positive Finegoldia magna isolated from intra-abdominal infection and pelvic inflammatory disease patients after 48 hrs by time kill analysis; outline: as §2
[7] = test system: Fusobacterium nucleatum; experiment: Antimicrobial activity against beta lactamase-positive Fusobacterium nucleatum isolated from intra-abdominal infection and pelvic inflammatory disease patients after 48 hrs by time kill analysis; outline: as §2
[8] = test system: Clostridium perfringens; experiment: Antimicrobial activity against Clostridium perfringens isolated from intra-abdominal infection and pelvic inflammatory disease patients after 48 hrs by time kill analysis
Outline: (§3)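 Macrodilution in prereduced brucella broth with 5% laked horse blood cells, 5 μg/ml hemin and 1 μg/ml vitamin K1. Final inoculum 10^6 to 10^7 CFU/ml, prepared inside the anaerobe chamber. Vials incubated 48 h at 35°C in a shaking water bath. MIC read by inspecting the time-kill tubes, alongside an antibiotic-free growth control.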

[9] = test system: Clostridioides difficile; experiment: Antimicrobial activity against Clostridium difficile isolated from intra-abdominal infection and pelvic inflammatory disease patients after 48 hrs by time kill analysis; outline: as §3
[10] = test system: Bacteroides ovatus; experiment: Antimicrobial activity against beta lactamase-positive Bacteroides ovatus isolated from intra-abdominal infection and pelvic inflammatory disease patients after 48 hrs by agar dilution method; outline: as §1
[11] = test system: Phocaeicola vulgatus; experiment: Antimicrobial activity against beta lactamase-positive Bacteroides vulgatus isolated from intra-abdominal infection and pelvic inflammatory disease patients after 48 hrs by agar dilution method; outline: as §1
[12] = test system: Parabacteroides distasonis; experiment: Antimicrobial activity against beta lactamase-positive Bacteroides distasonis isolated from intra-abdominal infection and pelvic inflammatory disease patients after 48 hrs by agar dilution method; outline: as §1
[13] = test system: Prevotella bivia; experiment: Antimicrobial activity against beta lactamase-positive Prevotella bivia isolated from intra-abdominal infection and pelvic inflammatory disease patients after 48 hrs by agar dilution method; outline: as §1
[14] = test system: Prevotella disiens; experiment: Antimicrobial activity against beta lactamase-positive Prevotella disiens isolated from intra-abdominal infection and pelvic inflammatory disease patients after 48 hrs by agar dilution method; outline: as §1
[15] = test system: Prevotella intermedia; experiment: Antimicrobial activity against beta lactamase-positive Prevotella intermedia isolated from intra-abdominal infection and pelvic inflammatory disease patients after 48 hrs by agar dilution method; outline: as §1
[16] = test system: Prevotella nigrescens; experiment: Antimicrobial activity against beta lactamase-positive Prevotella nigrescens isolated from intra-abdominal infection and pelvic inflammatory disease patients after 48 hrs by agar dilution method; outline: as §1
[17] = test system: Prevotella melaninogenica; experiment: Antimicrobial activity against beta lactamase-positive Prevotella melaninogenica isolated from intra-abdominal infection and pelvic inflammatory disease patients after 48 hrs by agar dilution method; outline: as §1
[18] = test system: Prevotella denticola; experiment: Antimicrobial activity against beta lactamase-positive Prevotella denticola isolated from intra-abdominal infection and pelvic inflammatory disease patients after 48 hrs by agar dilution method; outline: as §1
[19] = test system: Prevotella corporis; experiment: Antimicrobial activity against beta lactamase-positive Prevotella corporis isolated from intra-abdominal infection and pelvic inflammatory disease patients after 48 hrs by agar dilution method; outline: as §1
[20] = test system: Prevotella buccae; experiment: Antimicrobial activity against beta lactamase-positive Prevotella buccae isolated from intra-abdominal infection and pelvic inflammatory disease patients after 48 hrs by agar dilution method; settings: Segatella buccae; outline: as §1
[21] = test system: Porphyromonas asaccharolytica; experiment: Antimicrobial activity against Porphyromonas asaccharolyticus isolated from intra-abdominal infection and pelvic inflammatory disease patients after 48 hrs by agar dilution method; outline: as §1
[22] = test system: Porphyromonas gingivalis; experiment: Antimicrobial activity against Porphyromonas gingivalis isolated from intra-abdominal infection and pelvic inflammatory disease patients after 48 hrs by agar dilution method; outline: as §1
[23] = test system: Porphyromonas levii; experiment: Antimicrobial activity against Porphyromonas levii isolated from intra-abdominal infection and pelvic inflammatory disease patients after 48 hrs by agar dilution method; outline: as §1
[24] = test system: Fusobacterium nucleatum; experiment: Antimicrobial activity against beta lactamase-positive Fusobacterium nucleatum isolated from intra-abdominal infection and pelvic inflammatory disease patients after 48 hrs by agar dilution method; outline: as §1
[25] = test system: Fusobacterium necrophorum; experiment: Antimicrobial activity against Fusobacterium necrophorum isolated from intra-abdominal infection and pelvic inflammatory disease patients after 48 hrs by agar dilution method; outline: as §1
[26] = test system: Fusobacterium varium; experiment: Antimicrobial activity against Fusobacterium varium isolated from intra-abdominal infection and pelvic inflammatory disease patients after 48 hrs by agar dilution method; outline: as §1
[27] = test system: Fusobacterium mortiferum; experiment: Antimicrobial activity against beta lactamase-positive Fusobacterium mortiferum isolated from intra-abdominal infection and pelvic inflammatory disease patients after 48 hrs by agar dilution method; outline: as §1
[28] = test system: Finegoldia magna; experiment: Antimicrobial activity against Finegoldia magna isolated from intra-abdominal infection and pelvic inflammatory disease patients after 48 hrs by agar dilution method; outline: as §1
[29] = test system: Parvimonas micra; experiment: Antimicrobial activity against Micromonas micros isolated from intra-abdominal infection and pelvic inflammatory disease patients after 48 hrs by agar dilution method; outline: as §1
[30] = test system: Peptostreptococcus anaerobius; experiment: Antimicrobial activity against Peptostreptococcus anaerobius isolated from intra-abdominal infection and pelvic inflammatory disease patients after 48 hrs by agar dilution method; outline: as §1
[31] = test system: Anaerococcus prevotii; experiment: Antimicrobial activity against Anaerococcus prevotii isolated from intra-abdominal infection and pelvic inflammatory disease patients after 48 hrs by agar dilution method; outline: as §1
[32] = test system: Anaerococcus tetradius; experiment: Antimicrobial activity against Anaerococcus tetradius isolated from intra-abdominal infection and pelvic inflammatory disease patients after 48 hrs by agar dilution method; outline: as §1
[33] = test system: Peptoniphilus asaccharolyticus; experiment: Antimicrobial activity against Peptoniphilus asaccharolyticus isolated from intra-abdominal infection and pelvic inflammatory disease patients after 48 hrs by agar dilution method; outline: as §1
[34] = test system: Clostridium perfringens; experiment: Antimicrobial activity against Clostridium perfringens isolated from intra-abdominal infection and pelvic inflammatory disease patients after 48 hrs by agar dilution method
Outline: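 CLSI agar dilution on brucella blood agar supplemented with laked sheep blood, hemin and vitamin K. Inoculum about 1 × 10^5 CFU/spot, applied by Steers replicator. Plates incubated 48 h at 35°C in an anaerobic glove box. MIC is the concentration giving marked growth reduction versus the anaerobic control plate. Standard QC strains included in each run.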

[35] = test system: Clostridioides difficile; experiment: Antimicrobial activity against Clostridium difficile isolated from intra-abdominal infection and pelvic inflammatory disease patients after 48 hrs by agar dilution method; outline: as §1
[36] = test system: [Clostridium] innocuum; experiment: Antimicrobial activity against Clostridium innocuum isolated from intra-abdominal infection and pelvic inflammatory disease patients after 48 hrs by agar dilution method; outline: as §1
[37] = test system: Thomasclavelia ramosa; experiment: Antimicrobial activity against Clostridium ramosum isolated from intra-abdominal infection and pelvic inflammatory disease patients after 48 hrs by agar dilution method; outline: as §1
[38] = test system: Paraclostridium bifermentans; experiment: Antimicrobial activity against Clostridium bifermentans isolated from intra-abdominal infection and pelvic inflammatory disease patients after 48 hrs by agar dilution method; outline: as §1
[39] = test system: Enterocloster clostridioformis; experiment: Antimicrobial activity against Clostridium clostridioforme isolated from intra-abdominal infection and pelvic inflammatory disease patients after 48 hrs by agar dilution method; outline: as §1
[40] = test system: Paeniclostridium sordellii; experiment: Antimicrobial activity against Clostridium sordellii isolated from intra-abdominal infection and pelvic inflammatory disease patients after 48 hrs by agar dilution method; settings: Paraclostridium sordellii; outline: as §1
[41] = test system: Clostridium paraputrificum; experiment: Antimicrobial activity against Clostridium paraputrificum isolated from intra-abdominal infection and pelvic inflammatory disease patients after 48 hrs by agar dilution method; outline: as §1
[42] = test system: Clostridium cadaveris; experiment: Antimicrobial activity against Clostridium cadaveris isolated from intra-abdominal infection and pelvic inflammatory disease patients after 48 hrs by agar dilution method; outline: as §1

In the case of Cc1ncc([N+](=O)[O-])n1CCO [METRONIDAZOLE], the MIC50 [1] is reported as 1 µg/mL (≈ 5.84 µM), the MIC90 [1] is reported as 1 µg/mL (≈ 5.84 µM) and the MIC50 [2] is reported as 1 µg/mL (≈ 5.84 µM). The MIC90 [2] was 1 µg/mL (≈ 5.84 µM), the MIC [3] was 2 µg/mL (≈ 11.7 µM) and the MIC [4] was 1 µg/mL (≈ 5.84 µM). The MIC [5] was 0.5 µg/mL (≈ 2.92 µM), the MIC [6] was 1 µg/mL (≈ 5.84 µM) and the MIC [7] was 0.016 µg/mL (≈ 0.0935 µM). The MIC [8] was 2 µg/mL (≈ 11.7 µM), the MIC [9] was 0.5 µg/mL (≈ 2.92 µM) and the MIC50 [10] was 1 µg/mL (≈ 5.84 µM). For the same molecule, the MIC90 [10] was 2 µg/mL (≈ 11.7 µM), the MIC50 [11] was 0.5 µg/mL (≈ 2.92 µM) and the MIC90 [11] was 1 µg/mL (≈ 5.84 µM). The MIC [12] was 1 µg/mL (≈ 5.84 µM), the MIC50 [12] was 1 µg/mL (≈ 5.84 µM) and the MIC90 [12] was 1 µg/mL (≈ 5.84 µM). The MIC50 [13] was 2 µg/mL (≈ 11.7 µM), the MIC90 [13] was 2 µg/mL (≈ 11.7 µM) and the MIC [14] was 0.5 µg/mL (≈ 2.92 µM). The MIC50 [14] was 0.5 µg/mL (≈ 2.92 µM), the MIC90 [14] was 2 µg/mL (≈ 11.7 µM) and the MIC50 [15] was 0.5 µg/mL (≈ 2.92 µM). It also gave an MIC90 [15] of 2 µg/mL (≈ 11.7 µM), an MIC50 [16] of 0.5 µg/mL (≈ 2.92 µM) and an MIC90 [16] of 1 µg/mL (≈ 5.84 µM). It also gave an MIC50 [17] of 0.5 µg/mL (≈ 2.92 µM), an MIC90 [17] of 1 µg/mL (≈ 5.84 µM) and an MIC50 [18] of 0.5 µg/mL (≈ 2.92 µM). For the same molecule, the MIC90 [18] was 1 µg/mL (≈ 5.84 µM), the MIC50 [19] was 0.5 µg/mL (≈ 2.92 µM) and the MIC90 [19] was 1 µg/mL (≈ 5.84 µM). The MIC50 [20] was 1 µg/mL (≈ 5.84 µM), the MIC90 [20] was 1 µg/mL (≈ 5.84 µM) and the MIC [21] was no more than 0.125 µg/mL. For the same molecule, the MIC [22] was no more than 0.125 µg/mL, the MIC [23] was no more than 0.125 µg/mL and the MIC [24] was no more than 0.125 µg/mL. The MIC50 [24] was no more than 0.125 µg/mL, the MIC90 [24] was no more than 0.125 µg/mL and the MIC [25] was no more than 0.125 µg/mL. It also gave an MIC50 [25] of no more than 0.125 µg/mL, an MIC90 [25] of no more than 0.125 µg/mL and an MIC50 [26] of 0.25 µg/mL (≈ 1.46 µM). It also gave an MIC90 [26] of 0.5 µg/mL (≈ 2.92 µM), an MIC [27] of no more than 0.125 µg/mL and an MIC50 [27] of no more than 0.125 µg/mL. It also gave an MIC90 [27] of no more than 0.125 µg/mL, an MIC50 [28] of 0.5 µg/mL (≈ 2.92 µM) and an MIC90 [28] of 1 µg/mL (≈ 5.84 µM). It also gave an MIC50 [29] of 0.25 µg/mL (≈ 1.46 µM), an MIC90 [29] of 0.5 µg/mL (≈ 2.92 µM) and an MIC50 [30] of 0.5 µg/mL (≈ 2.92 µM). The MIC90 [30] was 1 µg/mL (≈ 5.84 µM), the MIC [31] was 0.25 µg/mL (≈ 1.46 µM) and the MIC50 [32] was 2 µg/mL (≈ 11.7 µM). The MIC50 [33] was 1 µg/mL (≈ 5.84 µM), the MIC90 [33] was 1 µg/mL (≈ 5.84 µM) and the MIC50 [34] was 1 µg/mL (≈ 5.84 µM). The MIC90 [34] was 2 µg/mL (≈ 11.7 µM), the MIC50 [35] was 0.5 µg/mL (≈ 2.92 µM) and the MIC90 [35] was 0.5 µg/mL (≈ 2.92 µM). The MIC50 [36] was 1 µg/mL (≈ 5.84 µM), the MIC50 [37] was 2 µg/mL (≈ 11.7 µM) and the MIC [38] was 0.25 µg/mL (≈ 1.46 µM). The MIC [39] was no more than 0.125 µg/mL, the MIC [40] was 0.5 µg/mL (≈ 2.92 µM) and the MIC [41] was 0.5 µg/mL (≈ 2.92 µM). It also gave an MIC [42] of 0.25 µg/mL (≈ 1.46 µM).
